Data reported in ChEMBL document CHEMBL2331542, “Synthesis and in vitro antibacterial activity of quinolone/naphthyridone derivatives containing 3-alkoxyimino-4-(methyl)aminopiperidine scaffolds” (2013).

What was measured:
Type in all cases: functional
Escherichia coli [1] = assay: Antibacterial activity against extended-spectrum beta-lactamase-producing Escherichia coli isolate 12-4
In short: (§1)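 MIC determined in vitro by a standard technique and defined as the lowest compound concentration giving complete inhibition of bacterial growth. The Gram-positive and Gram-negative panels were tested alongside gemifloxacin, levofloxacin and ciprofloxacin reference drugs.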

Escherichia coli [2] = assay: Antibacterial activity against extended-spectrum beta-lactamase-producing Escherichia coli isolate 12-2; in short: as §1
Escherichia coli [3] = assay: Antibacterial activity against extended-spectrum beta-lactamase-producing Escherichia coli isolate 12-1; in short: as §1
Escherichia coli [4] = assay: Antibacterial activity against Escherichia coli isolate 12-5; in short: as §1
Escherichia coli [5] = assay: Antibacterial activity against Escherichia coli isolate 12-4; in short: as §1
Escherichia coli [6] = assay: Antibacterial activity against Escherichia coli isolate 12-1; in short: as §1
Escherichia coli [7] = assay: Antibacterial activity against Escherichia coli ATCC 25922; in short: as §1
Streptococcus pneumoniae [8] = assay: Antibacterial activity against Streptococcus pneumoniae isolate 12-5; in short: as §1
Streptococcus pneumoniae [9] = assay: Antibacterial activity against Streptococcus pneumoniae isolate 12-2; in short: as §1
[10] = system: Staphylococcus epidermidis; assay: Antibacterial activity against methicillin-resistant Staphylococcus epidermidis isolate 12-35
In short: (§2)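 MIC determined in vitro by standard techniques, defined as the lowest compound concentration giving complete inhibition of bacterial growth. Gemifloxacin, levofloxacin and ciprofloxacin were tested alongside as reference drugs.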

[11] = system: Staphylococcus epidermidis; assay: Antibacterial activity against methicillin-resistant Staphylococcus epidermidis isolate 12-33; in short: as §2
[12] = system: Staphylococcus epidermidis; assay: Antibacterial activity against methicillin-resistant Staphylococcus epidermidis isolate 12-5; in short: as §2
[13] = system: Staphylococcus epidermidis; assay: Antibacterial activity against methicillin-sensitive Staphylococcus epidermidis isolate 12-3; in short: as §1
[14] = system: Staphylococcus epidermidis; assay: Antibacterial activity against methicillin-sensitive Staphylococcus epidermidis isolate 12-2; in short: as §1
[15] = system: Staphylococcus epidermidis; assay: Antibacterial activity against methicillin-sensitive Staphylococcus epidermidis isolate 12-1; in short: as §1
Staphylococcus aureus [16] = assay: Antibacterial activity against methicillin-resistant Staphylococcus aureus isolate 12-15; in short: as §2
Staphylococcus aureus [17] = assay: Antibacterial activity against methicillin-resistant Staphylococcus aureus isolate 12-13; in short: as §2
Staphylococcus aureus [18] = assay: Antibacterial activity against methicillin-resistant Staphylococcus aureus isolate 12-3; in short: as §2
Staphylococcus aureus [19] = assay: Antibacterial activity against methicillin-sensitive Staphylococcus aureus isolate 12-10; in short: as §1
Staphylococcus aureus [20] = assay: Antibacterial activity against methicillin-sensitive Staphylococcus aureus isolate 12-7; in short: as §1
Staphylococcus aureus [21] = assay: Antibacterial activity against methicillin-sensitive Staphylococcus aureus isolate 12-6; in short: as §1
Staphylococcus aureus [22] = assay: Antibacterial activity against Staphylococcus aureus […]; in short: as §1
Pseudomonas aeruginosa [23] = assay: Antibacterial activity against Pseudomonas aeruginosa isolate 12-2; in short: as §1
Pseudomonas aeruginosa [24] = assay: Antibacterial activity against Pseudomonas aeruginosa isolate 12-1; in short: as §1
Pseudomonas aeruginosa [25] = assay: Antibacterial activity against Pseudomonas aeruginosa ATCC 27853; in short: as §1
Klebsiella pneumoniae [26] = assay: Antibacterial activity against extended-spectrum beta-lactamase-producing Klebsiella pneumoniae isolate 12-4; in short: as §1
Klebsiella pneumoniae [27] = assay: Antibacterial activity against extended-spectrum beta-lactamase-producing Klebsiella pneumoniae isolate 12-2; in short: as §1
Klebsiella pneumoniae [28] = assay: Antibacterial activity against extended-spectrum beta-lactamase-producing Klebsiella pneumoniae isolate 12-1; in short: as §1
Klebsiella pneumoniae [29] = assay: Antibacterial activity against Klebsiella pneumoniae isolate 12-4; in short: as §1
Klebsiella pneumoniae [30] = assay: Antibacterial activity against Klebsiella pneumoniae isolate 12-2; in short: as §1
Klebsiella pneumoniae [31] = assay: Antibacterial activity against Klebsiella pneumoniae isolate 12-1; in short: as §1

Measured: MIC

CNC1CCN(c2c(F)cc3c(=O)c(C(=O)O)cn(C4CC4)c3c2F)C/C1=N\OC (stereo not given)
0.5 mg/L: [14] | Klebsiella pneumoniae [26] | Klebsiella pneumoniae [29] | Klebsiella pneumoniae [30] | Klebsiella pneumoniae [31]
128 mg/L: Escherichia coli [1]
> 128 mg/L: Escherichia coli [2] | Escherichia coli [3] | Escherichia coli [4] | Escherichia coli [5]
0.25 mg/L: [13] | [15] | Staphylococcus aureus [22]
< 0.008 mg/L: [11]
4 mg/L: Pseudomonas aeruginosa [25]
8 mg/L: Pseudomonas aeruginosa [23] | Pseudomonas aeruginosa [24] | Klebsiella pneumoniae [27] | Klebsiella pneumoniae [28]
0.03 mg/L: Escherichia coli [7] | Staphylococcus aureus [19] | Staphylococcus aureus [21]
0.015 mg/L: [10] | [12]
2 mg/L: Escherichia coli [6]
0.06 mg/L: all other assays above

CNC1CCN(c2nc3c(cc2F)c(=O)c(C(=O)O)cn3-c2ccc(F)cc2F)C/C1=N\OC (stereo not given)
4 mg/L: Pseudomonas aeruginosa [24]
0.125 mg/L: Escherichia coli [7] | [13] | [15] | Staphylococcus aureus [22]
> 128 mg/L: Escherichia coli [2] | Escherichia coli [3] | Escherichia coli [4] | Escherichia coli [5]
8 mg/L: Escherichia coli [6] | Pseudomonas aeruginosa [23] | Pseudomonas aeruginosa [25]
0.015 mg/L: [10] | [11] | [12]
32 mg/L: Escherichia coli [1] | Klebsiella pneumoniae [27]
0.5 mg/L: [14]
1 mg/L: Klebsiella pneumoniae [26] | Klebsiella pneumoniae [29] | Klebsiella pneumoniae [30] | Klebsiella pneumoniae [31]
0.06 mg/L: Streptococcus pneumoniae [8] | Streptococcus pneumoniae [9] | Staphylococcus aureus [20]
64 mg/L: Klebsiella pneumoniae [28]
0.03 mg/L: all other assays above

CNC1CCN(c2ccc3c(=O)c(C(=O)O)cn(C4CC4)c3n2)C/C1=N\OC (stereo not given)
64 mg/L: Escherichia coli [1] | Escherichia coli [6]
128 mg/L: Escherichia coli [2] | Klebsiella pneumoniae [28]
0.5 mg/L: Escherichia coli [7] | Staphylococcus aureus [22]
4 mg/L: Streptococcus pneumoniae [8] | Streptococcus pneumoniae [9] | [11] | Staphylococcus aureus [16] | Staphylococcus aureus [17] | Staphylococcus aureus [18] | Staphylococcus aureus [20]
> 128 mg/L: Escherichia coli [3] | Escherichia coli [4] | Escherichia coli [5] | Klebsiella pneumoniae [27]
16 mg/L: [14] | Pseudomonas aeruginosa [24]
8 mg/L: [13] | [15] | Pseudomonas aeruginosa [23] | Pseudomonas aeruginosa [25]
2 mg/L: all other assays above

CCn1cc(C(=O)O)c(=O)c2cc(F)c(N3CCC(NC)/C(=N/OC)C3)c(F)c21 (stereo not given)
16 mg/L: [14] | Klebsiella pneumoniae [28]
32 mg/L: Klebsiella pneumoniae [27]
4 mg/L: Klebsiella pneumoniae [30] | Klebsiella pneumoniae [31]
0.5 mg/L: Escherichia coli [7] | [10] | [12] | [13] | [15] | Staphylococcus aureus [19] | Staphylococcus aureus [21]
> 128 mg/L: Escherichia coli [2] | Escherichia coli [3] | Escherichia coli [4] | Escherichia coli [5]
128 mg/L: Escherichia coli [1]
0.125 mg/L: Staphylococcus aureus [22]
8 mg/L: Escherichia coli [6] | [11] | Pseudomonas aeruginosa [23] | Pseudomonas aeruginosa [24] | Pseudomonas aeruginosa [25]
1 mg/L: all other assays above

CCO/N=C1\CN(c2c(F)cc3c(=O)c(C(=O)O)cn(C4CC4)c3c2OC)CCC1NC (stereo not given)
4 mg/L: Klebsiella pneumoniae [30] | Klebsiella pneumoniae [31]
0.5 mg/L: [13] | [15]
16 mg/L: Escherichia coli [7] | Pseudomonas aeruginosa [23] | Pseudomonas aeruginosa [24] | Pseudomonas aeruginosa [25]
1 mg/L: Streptococcus pneumoniae [8] | [10] | [11] | [12] | [14]
2 mg/L: Klebsiella pneumoniae [29]
32 mg/L: Escherichia coli [1] | Staphylococcus aureus [20] | Klebsiella pneumoniae [27] | Klebsiella pneumoniae [28]
0.25 mg/L: Streptococcus pneumoniae [9] | Staphylococcus aureus [16] | Staphylococcus aureus [17] | Staphylococcus aureus [18] | Staphylococcus aureus [21]
8 mg/L: Escherichia coli [6]
0.125 mg/L: Staphylococcus aureus [19] | Staphylococcus aureus [22]
> 128 mg/L: all other assays above
